From ChEMBL document CHEMBL1123867, “Anticonvulsant O-alkyl sulfamates. 2,3:4,5-Bis-O-(1-methylethylidene)-beta-D-fructopyranose sulfamate and related compounds” (1987) come the findings set out here.

Common to all, as to format: functional
Common to all, as to conditions: route oral

For test [1], the system named is Mus musculus. The test can be described thus: Percentage block of the hind-limb tonic-extensor seizure was determined after application of an electric shock to mice for 240 min followed by 40 mg/kg peroral dose. In a few lines: (§1)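 Supramaximal electroshock: 50-mA current (60 Hz, 0.20 s) via corneal electrodes induced hind-limb tonic extension; inhibition of this component scored as activity. Mice dosed ip and/or po in aqueous solution or suspension (ca. 0.1% Tween 80, distilled water). Tested at 30, 60, 120 and 240 min (sometimes 45 min); ten mice per time point.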

Test [2] deals with Mus musculus. Kind of test: Percentage block of the hind-limb tonic-extensor seizure was determined after application of an electric shock to mice for 30 min followed by 40 mg/kg peroral dose. The gist of the method: as §1
Test [3] has as its system Mus musculus. Kind of test: Percentage block of the hind-limb tonic-extensor seizure was determined after application of an electric shock to mice for 120 min followed by 40 mg/kg peroral dose. In a few lines: as §1
In test [4] the test system is Mus musculus. The test can be described thus: Percentage block of the hind-limb tonic-extensor seizure was determined after application of an electric shock to mice for 60 min followed by 40 mg/kg peroral dose. In a few lines:
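Mouse MES test: supramaximal seizure from a 50-mA current (60 Hz, 0.20-s) through corneal electrodes. […] Ten mice per time point. Compound given in aqueous solution or in suspension in ca. 0.1% Tween 80 and distilled water. Free food and water except during testing.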

For `NS(=O)(=O)Cc1noc2ccccc12` [ZONISAMIDE], the Block was 50% with Mus musculus [1], 20% in the test with Mus musculus [2], 40% with Mus musculus [3] and 40% in the test with Mus musculus [4].
